Data set [1] can be described thus: Susceptibility of compound to hydrolysis at 37 degrees C at pH 7.4 phosphate buffer. It is filed as ADME. In a few lines: (§1)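 Prodrug (100 μM final, from 1 mM stock in 10% aqueous DMSO) is incubated at 37 °C in pH 7.4 phosphate buffer (150 mM NaCl, 4 mM NaH₂PO₄, 25 mM NaHCO₃) or pH 5.0 acetate (150 mM NaCl, 10 mM NaOAc). Half-life of ester disappearance is found by HPLC as the mean of two determinations.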

Data set [2] in a line: Susceptibility of compound to hydrolysis at 37 degrees C at pH 5.0 acetate medium. It is filed as ADME. The gist of the method: as §1
Data set [3] concerns the target Glutathione reductase (Plasmodium falciparum 3D7) (UniProt O15770). In words: In vitro inhibition of Plasmodium falciparum Glutathione Reductase; Not active. As to conditions: Plasmodium falciparum FcB1. The gist of the method: (§2)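 Recombinant purified GR (about 5 mU/ml) with 100 μM NADPH in 47 mM potassium phosphate, 200 mM KCl, 1 mM EDTA, pH 6.9, at 25 °C. Enzyme, NADPH and inhibitor are premixed and the reaction is started with 100 μM GSSG. NADPH loss is read at 340 nm. IC50 is taken from increasing inhibitor concentrations in 1% final DMSO, run in duplicate.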

Data set [4] is described as follows: Susceptibility of compound to hydrolysis at 37 degrees C for RPMI-10% human serum. It is filed as ADME. As to conditions: RPMI with 10% human serum. The gist of the method:
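Prodrug (100 μM final, from 1 mM stock in 10% aqueous DMSO) is held in RPMI with 10% human serum at 37 °C and sampled from 0 to 77.5 h. Samples are mixed with EtOH plus internal reference, centrifuged, and the supernatant is analysed by HPLC. Half-life of ester disappearance is the mean of two determinations.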

Data set [5] addresses T1, Glutathione reductase, mitochondrial (Homo sapiens) (UniProt P00390).
T1 sequence (whole entry): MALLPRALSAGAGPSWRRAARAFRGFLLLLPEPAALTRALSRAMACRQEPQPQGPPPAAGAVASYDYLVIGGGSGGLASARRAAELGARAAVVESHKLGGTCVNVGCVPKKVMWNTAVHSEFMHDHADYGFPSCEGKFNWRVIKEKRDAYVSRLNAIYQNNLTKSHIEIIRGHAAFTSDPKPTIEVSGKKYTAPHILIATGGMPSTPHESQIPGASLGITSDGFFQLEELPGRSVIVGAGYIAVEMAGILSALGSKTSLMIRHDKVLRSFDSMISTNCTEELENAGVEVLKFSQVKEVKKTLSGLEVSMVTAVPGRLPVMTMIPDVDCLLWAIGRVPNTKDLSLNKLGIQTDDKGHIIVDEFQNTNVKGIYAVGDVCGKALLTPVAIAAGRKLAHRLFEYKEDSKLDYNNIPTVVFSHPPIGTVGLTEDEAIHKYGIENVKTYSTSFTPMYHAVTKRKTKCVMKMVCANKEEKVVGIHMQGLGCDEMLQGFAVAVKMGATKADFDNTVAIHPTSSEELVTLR
In words: In vitro inhibition of human Glutathione Reductase; Not active. The gist of the method:
as §2

In data set [6] the test system is Plasmodium falciparum. In words: Effective dose against chloroquine-resistant Plasmodium falciparum FcB1R. It counts as functional. The gist of the method: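 Asynchronous cultures in human erythrocytes (0.5% parasitemia, 1% hematocrit) received serially diluted drug, DMSO ≤0.1%. After 24 h at 37 °C, 0.5 μCi [3H]hypoxanthine was added and incubation continued another 24 h. Growth inhibition was taken versus drug-free control, ED50 read from the concentration–response curve, and reported as mean of ≥3 independent experiments.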

In data set [7] the target is T2, Glutathione reductase, mitochondrial (Homo sapiens, UniProt P00390).
T2 sequence (P00390 whole entry): T1 sequence (whole entry)
Nature of the data set: In vitro inhibition of human Glutathione Reductase. The gist of the method:
as §2

In data set [8] the target is Glutathione reductase (Plasmodium falciparum 3D7) (UniProt O15770). Nature of the data set: Competitive inhibition of Plasmodium falciparum Glutathione Reductase. The following applies: Plasmodium falciparum FcB1.
For data set [9], the target named is Glutathione reductase (Plasmodium falciparum 3D7, UniProt O15770). In words: In vitro inhibition of Plasmodium falciparum Glutathione Reductase. Set-up: species or system FcB1. In a few lines:
as §2

The target of data set [10] is T1, Glutathione reductase, mitochondrial (Homo sapiens). In words: Competitive inhibition of human Glutathione Reductase.
Setting [11] is: read-out: ED50 (the source's name).

Active and inactive are the calls of the source. No cut-off for these calls is given here. Where only a bound is given, the exact number is not on record here.

Chain of Glutathione reductase (Plasmodium falciparum 3D7) (O15770 whole entry): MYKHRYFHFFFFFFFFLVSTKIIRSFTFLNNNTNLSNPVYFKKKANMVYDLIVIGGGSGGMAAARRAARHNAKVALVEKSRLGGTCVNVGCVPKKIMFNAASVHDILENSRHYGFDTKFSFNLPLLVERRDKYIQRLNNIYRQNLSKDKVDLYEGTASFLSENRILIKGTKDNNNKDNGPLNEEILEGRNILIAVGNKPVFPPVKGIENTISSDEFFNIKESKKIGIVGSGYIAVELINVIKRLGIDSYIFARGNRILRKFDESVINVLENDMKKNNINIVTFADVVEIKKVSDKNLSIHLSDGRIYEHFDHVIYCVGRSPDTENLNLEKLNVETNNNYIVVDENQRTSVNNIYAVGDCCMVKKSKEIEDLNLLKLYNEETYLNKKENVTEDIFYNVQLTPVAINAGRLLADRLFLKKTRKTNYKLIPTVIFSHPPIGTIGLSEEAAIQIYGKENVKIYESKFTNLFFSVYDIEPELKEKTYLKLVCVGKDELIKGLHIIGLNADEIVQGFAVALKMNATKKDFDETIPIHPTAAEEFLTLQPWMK
Chain of Glutathione reductase (O15770 whole entry): as above

With `COC(=O)CCCCCC1=C(C)C(=O)c2ccccc2C1=O`, the half-life in data set [1] was 1 h; in data set [2], 0.5 h; in data set [4], above 3 h. The NA result in data set [3] and in data set [5] was “inactive” in each case. For the same molecule, the EC50 in data set [6] (setting [11]) came to 10800 nM.

Regarding `CCCC(=O)OCOC(=O)CCCCCC1=C(C)C(=O)c2ccccc2C1=O`, the half-life in [1] stood at 1 h; in [2], 0.5 h. Also, the NA entry in data set [3] and in data set [5] was “inactive” each time. Moreover, in data set [6] (setting [11]), the EC50 is 22400 nM.

With `CC1=C(CCCCC(=O)O)C(=O)c2ccccc2C1=O`, the IC50 came to 2700 nM in data set [7] and 4000 nM in data set [9]. The Ki.c came to 3100 nM in data set [8] and 1.8 in [10]. The EC50 in data set [6] (setting [11]) was found to be 2800 nM.

Consider `O=C(CN1CCCCC1)Nc1cc(COC(=O)CCCCCc2ccccc2)cc(Nc2ccnc3cc(Cl)ccc23)c1`, for which the EC50 in [6] (read-out: ED50) came to 368 nM.

Take `CC1=C(CCCCCC(=O)O)C(=O)c2c(O)cccc2C1=O`: the IC50 in [7] came out at 750 nM; in data set [9] it was 1300 nM. The Ki.c came to 2300 nM in data set [8] and 750 nM in [10]. For the same molecule, the EC50 in data set [6] (setting [11]) is 8200 nM.

`CC1=C(CCCCCC(=O)O)C(=O)c2ccccc2C1=O`: the IC50 in [7] was determined as 2600 nM; in data set [9], 500 nM. Moreover, the Ki.c in data set [8] stood at 500 nM; in [10], 1900 nM. The EC50 in data set [6] (setting [11]) stood at 3500 nM.

Take `CC1=C(CCCCC(=O)OCc2cc(NC(=O)CN3CCCCC3)cc(Nc3ccnc4cc(Cl)ccc34)c2)C(=O)c2ccccc2C1=O`: the EC50 in [6] (setting [11]) is 47000 nM.

(Values after ChEMBL document CHEMBL1134294, “A prodrug form of a Plasmodium falciparum glutathione reductase inhibitor conjugated with a 4-anilinoquinoline” (J Med Chem, 2001).)
